Measurements: ChEMBL document CHEMBL3797027, “Potent anti-proliferative actions of a non-diuretic glucosamine derivative of ethacrynic acid” (Bioorg Med Chem Lett, 2016)
Activity calls are given as the source filed them. No cut-off for these calls is given here.

Columns and labels:
NCI-H1299 [1] = experiment: Increase in p21 (waf1/cip1) protein expression in p53 deficient human H1299 cells at 10 to 40 uM by Western blot method; type: functional, cell-based
Outline: (§1)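 H1299 (p53-null), HCT116 (p53 wild type) and MDA-MB-231 (p53 mutant) cells were treated, then lysates were immunoblotted for p53, p21, PUMA and PARP. β-Actin served as loading control.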

NCI-H1299 [2] = experiment: Induction of ROS generation in human H1299 cells at 20 and 40 uM incubated for 3 hrs by DCFDA staining based fluorescence microscopy; type: functional, cell-based
Outline: (§2)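 After 3 h exposure at different concentrations, DCFH-DA fluorescence was imaged by fluorescence microscopy. H2O2 (25 µM) served as positive control. In some wells, cells were pretreated with 3 mM N-acetylcysteine before compound addition.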

Mus musculus [3] = experiment: Toxicity in mouse assessed as induction of lethargy at 120 mg/kg/week for 2 weeks; type: organism-based; settings: in vivo, 336 h
[4] = Potency index, ratio of IC50 for ethacrynic acid to IC50 for test compound for cytotoxic activity against human SKBR3 cells assessed as inhibition of cell proliferation incubated for 72 hrs by MTT assay; type: functional, SK-BR-3
MDA-MB-231 [5] = experiment: Reduction in cellular total thiol levels in human MDA-MB-231 cells at 40 uM incubated for 3 hrs by Ellman's reagent based assay; type: functional
Outline: (§3)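 Cells exposed to 0–40 µM compound for 3 h, then trypsinized. Total thiols in cell extracts were quantified with Ellman's reagent.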

Mus musculus [6] = experiment: Toxicity in mouse assessed as induction of stress at 120 mg/kg/week for 2 weeks; type: organism-based; settings: in vivo, 336 h
Mus musculus [7] = experiment: Toxicity in mouse assessed as induction of paralysis at 120 mg/kg/week for 2 weeks; type: organism-based; settings: in vivo, 336 h
[8] = Cytotoxic activity against human HT1080 cells assessed as inhibition of cell proliferation incubated for 72 hrs by MTT assay; type: functional, cell-based; settings: HT-1080, 72 h
Outline: (§4)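 MTT cell survival assay. IC50 is the concentration that inhibits tumour cell proliferation by 50%, read from cell survival curves. Values are given as mean ± SD of three independent experiments.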

MCF7 [9] = experiment: Cytotoxic activity against human MCF7 cells assessed as inhibition of cell proliferation incubated for 72 hrs by MTT assay; type: functional, cell-based; settings: MCF7, 72 h; outline: as §4
[10] = target: Glutathione S-transferase P (Homo sapiens) (UniProt P09211); experiment: Inhibition of GSTP1 in human HCT116 cells assessed as reduction in GST-pi activity at 50 uM pre-incubated for 3 hrs followed by chlorodinitrobenzene and reduced glutathione addition by photometric assay; settings: HCT-116
[11] = target: Glutathione S-transferase P (Homo sapiens) (UniProt P09211); experiment: Inhibition of GSTP1 in human H1299 cells assessed as reduction in GST-pi activity pre-incubated for 3 hrs followed by chlorodinitrobenzene and reduced glutathione addition by photometric assay
HCT-116 [12] = experiment: Increase in p53 protein expression in wild type p53 expressing human HCT116 cells at 10 to 40 uM by Western blot method; type: functional, cell-based; outline: as §1
NCI-H1299 [13] = experiment: Increase in cleaved PARP protein expression in p53 deficient human H1299 cells at 10 to 40 uM by Western blot method; type: functional, cell-based; outline: as §1
MDA-MB-231 [14] = experiment: Induction of ROS generation in human MDA-MB-231 cells at 20 and 40 uM incubated for 3 hrs after pre-incubation with 3 mM NAC for 1 hr by DCFDA staining based fluorescence microscopy; type: functional, cell-based; outline: as §2
Mus musculus [15] = experiment: Toxicity in mouse assessed as induction of tremors at 120 mg/kg/week for 2 weeks; type: organism-based; settings: in vivo, 336 h
[16] = target: Glutathione S-transferase P (Homo sapiens) (UniProt P09211); experiment: Inhibition of GSTP1 in human MDA-MB-231 cells assessed as reduction in GST-pi activity pre-incubated for 3 hrs followed by chlorodinitrobenzene and reduced glutathione addition by photometric assay
[17] = Cytotoxic activity against human MCF10A cells assessed as inhibition of cell proliferation incubated for 72 hrs by MTT assay; type: cell-based; settings: mcf-10a; outline: as §4
MDA-MB-231 [18] = experiment: Increase in p53 protein expression in p53 mutant expressing human MDA-MB-231 cells at 10 to 40 uM by Western blot method; type: functional, cell-based; outline: as §1
HT-29 = experiment: Cytotoxic activity against human HT-29 cells assessed as inhibition of cell proliferation incubated for 72 hrs by MTT assay; type: functional, cell-based; settings: HT-29, 72 h; outline: as §4
HCT-116 [19] = experiment: Increase in PUMA protein expression in wild type p53 expressing human HCT116 cells at 10 to 40 uM by Western blot method; type: functional, cell-based; outline: as §1
MCF7 [20] = experiment: Potency index, ratio of IC50 for ethacrynic acid to IC50 for test compound for cytotoxic activity against human MCF7 cells assessed as inhibition of cell proliferation incubated for 72 hrs by MTT assay; type: functional
[21] = Potency index, ratio of IC50 for ethacrynic acid to IC50 for test compound for cytotoxic activity against human H1299 cells assessed as inhibition of cell proliferation incubated for 72 hrs by MTT assay; type: functional
Outline: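 Index is the reference IC50 divided by the test IC50. Both IC50s were taken from MTT cell survival curves, each as mean ± SD of three independent experiments.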

HCT-116 [22] = experiment: Increase in p21'cip1 protein expression in wild type p53 expressing human HCT116 cells at 10 to 40 uM by Western blot method; type: functional, cell-based; outline: as §1
HCT-116 [23] = experiment: Induction of cell cycle arrest in wild type p53 expressing human HCT116 cells assessed as accumulation at G2/M phase incubated for 24 hrs by propidium iodide staining based flow cytometry; type: functional
HCT-116 [24] = experiment: Induction of ROS generation in human HCT116 cells at 20 and 40 uM incubated for 3 hrs by DCFDA staining based fluorescence microscopy; type: functional, cell-based; outline: as §2
MDA-MB-231 [25] = experiment: Reduction in cellular total thiol levels in human MDA-MB-231 cells incubated for 3 hrs by Ellman's reagent based assay; type: functional, cell-based; outline: as §3
MDA-MB-231 [26] = experiment: Increase in p21'cip1 protein expression in p53 mutant expressing human MDA-MB-231 cells at 10 to 40 uM by Western blot method; type: functional, cell-based; outline: as §1
[27] = Potency index, ratio of IC50 for ethacrynic acid to IC50 for test compound for cytotoxic activity against human SF188 cells assessed as inhibition of cell proliferation incubated for 72 hrs by MTT assay; type: functional, SF-188
HCT-116 [28] = experiment: Reduction in cellular total thiol levels in human HCT116 cells incubated for 3 hrs by Ellman's reagent based assay; type: functional, cell-based; outline: as §3
NCI-H1299 [29] = experiment: Increase in p21'cip1 protein expression in p53 deficient human H1299 cells at 10 to 40 uM by Western blot method; type: functional, cell-based; outline: as §1
HCT-116 [30] = experiment: Induction of ROS generation in human HCT116 cells at 20 and 40 uM incubated for 3 hrs after pre-incubation with 3 mM NAC for 1 hr by DCFDA staining based fluorescence microscopy; type: functional, cell-based; outline: as §2
MDA-MB-231 [31] = experiment: Increase in p21 (waf1/cip1) protein expression in p53 mutant expressing human MDA-MB-231 cells at 10 to 40 uM by Western blot method; type: functional, cell-based; outline: as §1
NCI-H1299 [32] = experiment: Induction of cell cycle arrest in p53 deficient human H1299 cells assessed as accumulation at G2/M phase incubated for 24 hrs by propidium iodide staining based flow cytometry; type: functional

Sequence of Glutathione S-transferase P (Homo sapiens) (P09211 2-210 limits assumed): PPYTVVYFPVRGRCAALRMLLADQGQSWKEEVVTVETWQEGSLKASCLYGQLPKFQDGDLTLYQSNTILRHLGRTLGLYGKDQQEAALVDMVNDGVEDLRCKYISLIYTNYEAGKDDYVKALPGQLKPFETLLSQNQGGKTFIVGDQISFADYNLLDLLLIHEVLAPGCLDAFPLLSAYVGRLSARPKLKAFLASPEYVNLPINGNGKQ

For C=C(CC)C(=O)c1ccc(OCC(=O)N[C@@H]2[C@@H](O)[C@H](O)[C@@H](CO)O[C@H]2O)c(Cl)c1Cl, the Activity (NCI-H1299 [1]) was “Active”, the Activity (NCI-H1299 [2]) was “Active” and the Activity (Mus musculus [3]) was “Non-toxic”. For the same molecule, the “Ratio IC50” value [4] was 3, the Imax (MDA-MB-231 [5]) was 58% and the Activity (Mus musculus [6]) was “Non-toxic”. The Activity (Mus musculus [7]) was “Non-toxic”, the IC50 [8] was 16.3 µM and the IC50 (MCF7 [9]) was 10.1 µM. The Imax [10] was 60%, the Activity [11] was “Dose-dependent effect” and the Activity (HCT-116 [12]) was “Active”. For the same molecule, the Activity (NCI-H1299 [13]) was “Active”, the Activity (MDA-MB-231 [14]) was “inactive” and the Activity (Mus musculus [15]) was “Non-toxic”. For the same molecule, the Activity [16] was “Dose-dependent effect”, the Activity [17] was “Non-toxic” and the Activity (MDA-MB-231 [18]) was “Active”. The IC50 (HT-29) was 21.7 µM, the Activity (HCT-116 [19]) was “Active” and the “Ratio IC50” value (MCF7 [20]) was 3. For the same molecule, the “Ratio IC50” value [21] was 3, the Activity (HCT-116 [22]) was “Active” and the Activity (HCT-116 [23]) was “Dose-dependent effect”. For the same molecule, the Activity (HCT-116 [24]) was “Active”, the Activity (MDA-MB-231 [25]) was “Dose-dependent effect” and the Activity (MDA-MB-231 [26]) was “Active”. For the same molecule, the “Ratio IC50” value [27] was 3, the Activity (HCT-116 [28]) was “Dose-dependent effect” and the Activity (NCI-H1299 [29]) was “Active”. For the same molecule, the Activity (HCT-116 [30]) was “inactive”, the Activity (MDA-MB-231 [31]) was “Active” and the Activity (NCI-H1299 [32]) was “Dose-dependent effect”.
